Values joined by “and” are separate entries in the source; they are usually repeats but may differ in a detail not shown here. Equal values may be shown once.
Test system: Fibroblast
Assay: Multiplex assay against human fibroblast
Assay type: toxicity, cell-based
Procedure, shortened: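 Four dyes were applied at seeding to live cells: Hoechst33342, BioTracker Green Microtubule Cytoskeleton Dye, MitoTracker Red and Annexin V Alexa Fluor 680. Imaging after compound addition used a CQ1 microscope at 37°C and 5% CO2. CellPathfinder machine-learning gating then sorted cells into Hoechst high-intensity objects or normal cells, normal cells into healthy, pyknosed or fragmented nuclei, and pyknosed cells into mitotic or apoptotic, with tubulin, mitochondrial-mass and membrane-permeability phenotypes given as per cents of healthy-nucleus cells.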

[1] = 12 h, 1 µM, compound concentration 1 uM
[2] = 12 h, 10 µM, compound concentration 10 uM
[3] = 24 h, 1 µM, compound concentration 1 uM
[4] = 24 h, 10 µM, compound concentration 10 uM
[5] = 48 h, 1 µM, compound concentration 1 uM
[6] = 48 h, 10 µM, compound concentration 10 uM

S=c1[nH]nc(-c2cccs2)n1-c1ccccc1
Population Apoptotic (%) [1]: 10.45% and 27.27% | Population Fragmented Nuclei (%) [1]: 8.13% and 2.86% | Population Healthy Nuclei (%) [1]: 59.81% and 84.57% | Population Hoechst High Intensity Objects (%) [1]: 0% | Population Membrane Permeable-Phenotype (%) [1]: 2.4% and 4.05% | Population Mitochondria Different-Phenotype (%) [1]: 10.4% and 6.76% | Population Mitotic Cells (%) [1]: 89.55% and 72.73% | Population Normal (%) [1]: 100% | Population Pyknosed Nuclei (%) [1]: 32.06% and 12.57% | Population Tubulin-Different-Phenotype (%) [1]: 13.6% and 28.38% | Total Cell Count [1]: 209 and 175 | Population Apoptotic (%) [2]: 17.07% and 26.67% | Population Healthy Nuclei (%) [2]: 62.62% and 78.84% | Population Hoechst High Intensity Objects (%) [2]: 0% | Population Membrane Permeable-Phenotype (%) [2]: 5.97% and 4.03% | Population Mitochondria Different-Phenotype (%) [2]: 8.21% and 11.41% | Population Mitotic Cells (%) [2]: 82.93% and 73.33% | Population Normal (%) [2]: 100% | Population Pyknosed Nuclei (%) [2]: 19.16% and 15.87% | Population Tubulin-Different-Phenotype (%) [2]: 14.18% and 20.13% | Total Cell Count [2]: 214 and 189 | Population Fragmented Nuclei (%) [3]: 7.76% and 4% | Population Healthy Nuclei (%) [3]: 78.88% and 84% | Population Hoechst High Intensity Objects (%) [3]: 0% | Population Membrane Permeable-Phenotype (%) [3]: 3.28% and 2.04% | Population Mitochondria Different-Phenotype (%) [3]: 4.92% and 4.76% | Population Mitotic Cells (%) [3]: 93.55% and 76.19% | Population Normal (%) [3]: 100% | Population Pyknosed Nuclei (%) [3]: 13.36% and 12% | Population Tubulin-Different-Phenotype (%) [3]: 8.2% and 19.05% | Total Cell Count [3]: 232 and 175 | Population Apoptotic (%) [4]: 16.22% and 35.71% | Population Fragmented Nuclei (%) [4]: 14.71% and 5.24% | Population Healthy Nuclei (%) [4]: 69.75% and 80.1% | Population Hoechst High Intensity Objects (%) [4]: 0% | Population Membrane Permeable-Phenotype (%) [4]: 3.61% and 5.88% | Population Mitochondria Different-Phenotype (%) [4]: 4.22% and 5.23% | Population Mitotic Cells (%) [4]: 83.78% and 64.29% | Population Normal (%) [4]: 100% | Population Pyknosed Nuclei (%) [4]: 15.55% and 14.66% | Population Tubulin-Different-Phenotype (%) [4]: 11.45% and 16.99% | Total Cell Count [4]: 238 and 191 | Population Apoptotic (%) [5]: 8.33% and 10.53% | Population Fragmented Nuclei (%) [5]: 8.8% and 5.49% | Population Healthy Nuclei (%) [5]: 86.4% and 84.07% | Population Hoechst High Intensity Objects (%) [5]: 0% | Population Membrane Permeable-Phenotype (%) [5]: 0.93% and 1.96% | Population Mitochondria Different-Phenotype (%) [5]: 10.19% and 2.61% | Population Mitotic Cells (%) [5]: 91.67% and 89.47% | Population Normal (%) [5]: 100% | Population Pyknosed Nuclei (%) [5]: 4.8% and 10.44% | Total Cell Count [5]: 250 and 182 | Population Apoptotic (%) [6]: 11.76% and 33.33% | Population Fragmented Nuclei (%) [6]: 10.61% and 5.58% | Population Healthy Nuclei (%) [6]: 82.45% and 88.32% | Population Hoechst High Intensity Objects (%) [6]: 0% | Population Membrane Permeable-Phenotype (%) [6]: 0% and 2.3% | Population Mitochondria Different-Phenotype (%) [6]: 9.9% and 4.02% | Population Mitotic Cells (%) [6]: 88.24% and 66.67% | Population Normal (%) [6]: 100% | Population Pyknosed Nuclei (%) [6]: 6.94% and 6.09% | Total Cell Count [6]: 245 and 197

Cn1cnc(-c2cnc(O[C@H]3CCN(C(=O)Cc4ccc(OC(F)(F)F)cc4)C[C@H]3F)c(C(N)=O)c2)c1
Population Apoptotic (%) [1]: 14% | Population Healthy Nuclei (%) [1]: 57.67% and 77.82% | Population Hoechst High Intensity Objects (%) [1]: 0% | Population Mitotic Cells (%) [1]: 86% and 87.5% | Population Normal (%) [1]: 100% | Population Pyknosed Nuclei (%) [1]: 26.46% and 13.39% | Population Apoptotic (%) [2]: 14.93% and 26.53% | Population Healthy Nuclei (%) [2]: 58.85% and 71.95% | Population Hoechst High Intensity Objects (%) [2]: 0% | Population Mitotic Cells (%) [2]: 85.07% and 73.47% | Population Normal (%) [2]: 100% | Population Pyknosed Nuclei (%) [2]: 29.65% and 22.17% | Population Apoptotic (%) [3]: 8.89% and 19.35% | Population Healthy Nuclei (%) [3]: 68.08% and 79.62% | Population Hoechst High Intensity Objects (%) [3]: 0% | Population Mitotic Cells (%) [3]: 91.11% and 80.65% | Population Normal (%) [3]: 100% | Population Pyknosed Nuclei (%) [3]: 21.13% and 11.7% | Population Healthy Nuclei (%) [4]: 69.48% and 75.54% | Population Hoechst High Intensity Objects (%) [4]: 0% | Population Mitotic Cells (%) [4]: 93.62% and 75.76% | Population Normal (%) [4]: 100% | Population Pyknosed Nuclei (%) [4]: 18.88% and 11.87% | Population Apoptotic (%) [5]: 25% | Population Healthy Nuclei (%) [5]: 78.48% and 79.12% | Population Hoechst High Intensity Objects (%) [5]: 0% | Population Mitotic Cells (%) [5]: 75% and 83.33% | Population Normal (%) [5]: 100% | Population Pyknosed Nuclei (%) [5]: 8.44% and 6.59% | Population Apoptotic (%) [6]: 33.33% and 57.14% | Population Healthy Nuclei (%) [6]: 77.93% and 84.75% | Population Hoechst High Intensity Objects (%) [6]: 0% | Population Mitotic Cells (%) [6]: 66.67% and 42.86% | Population Normal (%) [6]: 100% | Population Pyknosed Nuclei (%) [6]: 3.1% and 4.96%

— ChEMBL document CHEMBL5724801, “EUbOPEN Chemogenomics Library - Multiplex” (2024)
